CTSL1 counter = blocks F. hepatica cathepsin L1 in PFM18AAP counter-screen; recombinant F. hepatica cathepsin L1, Z-Leu-Arg-MCA fluorescence; inhibition, % at 5.96 µM; hit rate 0.49% among 300,000; AID 1906;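 active = inhibition above the mean of all tested compounds plus 3 SD, set per screening campaign, cut at about 17% in these data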
PREPL inhibitor = inhibits the human prolyl oligopeptidase-like enzyme; recombinant PREPL, fluorescence polarization activity-based probe; inhibition, % at 5.96 µM; hit rate 0.68% among 320,000; in the data active = inhibition above about 43%
UCH37 inh = human UCH37 deubiquitinating enzyme inhibition; purified proteasome/UCH37, Ub-AMC cleavage fluorescence; hit rate 0.33% among 330,000; inhibition, % (concentration not given with the values); AID 588478;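 active = mean inhibition over replicate wells above about 20%, limit read from the data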
Target sequence (Q9Y5K5 whole entry, looked up): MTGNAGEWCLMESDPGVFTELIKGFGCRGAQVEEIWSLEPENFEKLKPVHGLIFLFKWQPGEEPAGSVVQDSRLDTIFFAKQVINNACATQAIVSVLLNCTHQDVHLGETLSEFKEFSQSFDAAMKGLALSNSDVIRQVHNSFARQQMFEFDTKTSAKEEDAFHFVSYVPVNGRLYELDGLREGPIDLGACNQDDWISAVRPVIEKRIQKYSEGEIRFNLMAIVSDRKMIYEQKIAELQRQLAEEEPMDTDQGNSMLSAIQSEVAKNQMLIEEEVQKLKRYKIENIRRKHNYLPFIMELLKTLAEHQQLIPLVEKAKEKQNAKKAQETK
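Reagent: Ub-AMC substrate; assay system: Proteasome-associated human UCH37 deubiquitinase; controls: no-proteasome and no-compound wells; read-out: % inhibition of Ub-AMC cleavage fluorescence; timing: 30 min preincubation with enzyme, 25 min cleavage at room temperature; signal: AMC fluorescence from Ub-AMC cleavage, excitation 355 nm, emission 460 nm; buffer or medium: Tris-HCl pH 7.4 plus ovalbumin, ATP-MgCl2, DTT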
UBC13 polyUb = blocks human UBC13 polyubiquitin chain formation; P61088; TR-FRET; inhibition, % at 20 µM; hit rate 0.47% among 330,000; in the data active = inhibition above about 45%, passing the limit was not always enough
PP5 primary = PP5 (human) phosphatase inhibition; hit rate 0.18% among 320,000; P53041; purified PP5c, OMFP substrate fluorescence; AID 1987; inhibition, % at 6.7 µM;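 active = inhibition above the campaign's mean inhibition across all tested compounds plus 3 SD, cut at about 9.5% in these data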
PP1 inh = PP1-alpha (human) inhibition in PP5 counter-screen; purified PP1alpha, OMFP fluorescence; inhibition, % at 6.7 µM; P62136; AID 2235; hit rate 0.9% among 320,000;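 active = inhibition above the mean inhibition of all tested compounds plus 3 SD, computed separately for each screening campaign, cut at about 15% in these data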
Target sequence (P62136 whole entry, looked up): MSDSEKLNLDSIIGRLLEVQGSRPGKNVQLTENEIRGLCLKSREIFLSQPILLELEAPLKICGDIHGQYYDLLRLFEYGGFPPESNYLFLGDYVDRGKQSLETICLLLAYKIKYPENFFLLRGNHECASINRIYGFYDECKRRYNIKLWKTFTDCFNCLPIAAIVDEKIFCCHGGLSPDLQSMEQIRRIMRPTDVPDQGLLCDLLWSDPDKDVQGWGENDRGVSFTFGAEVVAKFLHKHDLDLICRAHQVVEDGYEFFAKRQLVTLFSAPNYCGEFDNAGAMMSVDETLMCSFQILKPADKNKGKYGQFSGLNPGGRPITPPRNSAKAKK
PP1 inh confirm = confirmation of human PP1 phosphatase inhibitors; shares compounds with PP1 inh; purified PP1alpha, OMFP substrate fluorescence; inhibition, % at 6.7 µM; hit rate 52% among 1,900; AID 2358;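 active = mean PP1 inhibition above a set limit taken from the earlier primary screen, cut at about 15% in these data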
PP5 counter = counter-screen for PP1 inhibitors: human PP5 phosphatase inhibition. AID 2360. shares compounds with PP1 inh. purified PP5c, OMFP fluorescence. inhibition, % at 6.7 µM. hit rate 4% among 1,900;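 active = mean PP5 inhibition over triplicate wells above about 9.5% taken from the earlier PP1 screen, limit read from the data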
Numbers stand for hits; – = inactive; · = not tested or not shown. Only some compounds are listed: those with a hit (about 2.3% of all), similar ones and a draw of the others.

SMILES	CTSL1 counter	PREPL inhibitor	UCH37 inh	UBC13 polyUb	PP5 primary	PP1 inh	PP1 inh confirm	PP5 counter
C#CCOCCOCCOCCNc1nc(N2CCN(C(=O)C([C@@H](C)O)n3cc([C@@H](N)CCCCN)nn3)CC2)nc(N2CCN(C(=O)[C@H](CCC(=O)O)n3cc([C@@H](N)CCCCN)nn3)CC2)n1 (stereo not given in full)	·	–	–	–	·	·	·	·
C[C@H](NC(=O)OC(C)(C)C)C(=O)NN=Cc1cccc2nccnc12	·	·	–	·	·	·	·	·
O=C(COC(=O)/C(=C/c1cccs1)c1cccs1)NC(c1ccccc1)c1ccccc1	–	–	–	–	–	20.3	–	–
O=C(CCN1C(=O)c2ccccc2C1=O)Nn1cnnc1	–	–	–	–	–	–	·	·
CCC(C)[C@@H](NC(=O)OC(C)(C)C)c1nnc(S(=O)(=O)Cc2cccc(C)c2)o1 (stereo not given in full)	·	·	–	·	·	·	·	·
C=CCOc1ccc(C=NNc2ccccn2)cc1OC	·	·	–	·	·	·	·	·
COc1ccccc1Nc1nnc(SCC(=O)Nc2cc(C)on2)s1	–	–	–	–	–	19.2	–	–
Clc1ccc(C2=Nn3c(nnc3-c3n[nH]c4c3CCC4)SC2)cc1Cl	–	–	–	–	–	22.6	27.6	–
Cn1c(O)c(/C=N/NC(=O)c2cc3ccccc3cc2O)c2ccccc21	–	–	·	–	–	22	16	–
C/C(C=NNc1nncc(=O)[nH]1)=C\c1ccccc1	·	·	–	·	·	·	·	·
COc1ccc(-c2cc3nc4ccccc4n3c(N)c2C#N)cc1	–	–	–	–	–	18	17	–
CCOC(=O)N1CCN(S(=O)(=O)c2ccc(C(=O)NNc3nc4cc(C)cc(C)c4s3)cc2)CC1	–	–	·	–	–	19.4	26.4	–
O=C1NC(=O)/C(=C\c2ccc(OCc3cccc([N+](=O)[O-])c3)cc2)N1	–	–	·	–	–	43	20	–
COc1cc(/C=C2\SC(=N)N(c3ccc(F)cc3)C2=O)ccc1O	–	–	–	–	–	26.4	20.1	–
O=C(CCS(=O)(=O)c1ccccc1)Nc1nc(-c2ccccn2)cs1	–	–	–	–	–	27	37	–
COc1cc(C=NNC(=O)Cc2ccc(Br)cc2)cc(OC)c1O	·	·	–	·	·	·	·	·
CCCCCCCCC/C(=N\O)c1ccccn1	–	–	·	–	–	32	28	–
Cc1[nH]n2c(=O)cc(C(C)(C)C)nc2c1-c1ccccc1	–	–	–	–	–	23.6	18.4	–
COc1ccc(-n2c3c(cc(C(=O)NNc4ccccc4C)c2=O)C(=O)CC(C)(C)C3)cc1	–	–	–	–	–	18.2	–	–
Cc1cc(/C=N/NC(N)=S)c(C)n1-c1cccc(Cl)c1	–	–	·	–	–	60.1	–	–
O=C1CC(N2C(=O)/C(=C/C=C/c3ccccc3)SC2=S)C(=O)N1c1ccccc1 (stereo not given)	–	–	–	–	–	24.0	–	–
Cc1ccc(NC2c3ncccc3C(=O)N2Cc2cccs2)cc1 (stereo not given)	–	–	–	–	–	23.3	20.4	–
CCCc1c(C(=O)NN=Cc2cccnc2)nnn1-c1nonc1N	·	·	–	·	·	·	·	·
CCNC(=O)CSc1nc2ccccc2c(=O)n1-c1cccc(OC)c1	–	–	–	–	–	–	·	·
COc1c(N2CCN(C(=S)NCc3ccccc3)C(C)C2)c(F)cc2c(=O)c(C(=O)O)cn(C3CC3)c12 (stereo not given)	–	–	–	–	–	43.3	32.8	–
SMILES	CTSL1 counter	PREPL inhibitor	UCH37 inh	UBC13 polyUb	PP5 primary	PP1 inh	PP1 inh confirm	PP5 counter
CC(=NNc1nnc2c3ccccc3n(C)c2n1)c1ccc(C)o1	·	·	–	·	·	·	·	·
C#CCOCCOCCOCCNc1nc(N2CCN(C(=O)[C@H]([C@@H](C)CC)n3cc([C@@H](N)CO)nn3)CC2)nc(N2CCN(C(=O)[C@H](Cc3cc4ccccc4[nH]3)n3cc([C@@H](N)Cc4ccc(O)cc4)nn3)CC2)n1	–	48.8	·	97.6	–	23.8	–	–
O=C(NCc1ccco1)/C(=C/c1ccccc1)NC(=O)c1ccco1	–	–	–	–	–	–	·	·
O=c1oc2ccccc2cc1-c1nc2ccccc2o1	–	–	–	–	–	–	·	·
O=C(NN=Cc1ccc(CN(Cc2ccc(Cl)cc2)S(=O)(=O)c2ccccc2)o1)C(=O)Nc1ccc(F)cc1	·	·	–	·	·	·	·	·
Cc1nn(Cc2ccccc2Cl)c(C)c1NC(=O)C1C2CCC(O2)C1C(=O)O (stereo not given)	·	·	–	·	·	·	·	·
O=C(CCN1C(=O)/C(=C/C=C/c2ccccc2)SC1=S)Nc1ccccn1	–	–	–	–	–	–	·	·
O=C(NCCc1ccccc1)c1ccc(=O)oc1	–	–	–	–	–	–	·	·
COc1c(N2CCN[C@H](C)C2)c(F)cc2c(=O)c(C(=O)O)cn(C3CC3)c12	–	–	–	–	–	–	·	·
O=C(NN=C/C=C/c1cccc([N+](=O)[O-])c1)c1ccncc1	·	·	–	·	·	·	·	·
C(=NN1CCN(C(c2ccccc2)c2ccccc2)CC1)c1ccc2c(c1)OCO2	·	·	–	·	·	·	·	·
CCOC(=O)Oc1c(OC)cc(C(=O)O[C@@H]2C[C@@H]3CN4CCc5c([nH]c6cc(OC)ccc56)[C@H]4C[C@@H]3[C@H](C(=O)OC)[C@H]2OC)cc1OC	–	–	–	–	–	20	–	–
COc1ccc(C2=NN(C(=O)CCCC(=O)O)C(c3cn(-c4ccccc4)nc3-c3ccccc3)C2)cc1 (stereo not given)	–	–	–	–	–	28.6	17.6	–
CCc1ccc(C=NNC(=O)c2cc(C3CC3)nc3ccc(Br)cc23)s1	·	·	–	·	·	·	·	·
O=C1CCCN1c1ccc(C(=O)N(Cc2nnc(-c3ccc(Cl)cc3)o2)C2CC2)cc1	–	–	–	–	–	18	–	–
CC(=O)C1=C(O)C(=O)N(c2ccc(Br)cc2)C1c1ccc(Br)cc1 (stereo not given)	–	–	–	–	–	24.4	22.7	–
Nc1cc2nc3ccccc3oc-2cc1=O	–	–	–	–	–	19.0	–	–
CCOc1ccc(C2C(C(C)=O)=C(O)C(=O)N2CCc2c[nH]c3ccccc23)cc1 (stereo not given)	–	–	–	–	–	22	29	–
CCCCS/C(N)=N/N=Cc1ccccc1O	·	·	–	·	·	·	·	·
O=C(Nc1cccc(-c2cn3ccccc3n2)c1)c1cc2ccccc2oc1=O	–	–	–	–	–	24	28	–
CCc1ccc(NC(=O)C2CC(=O)N=C(N)S2)cc1 (stereo not given)	–	–	–	–	–	–	·	·
NC(=O)CC(NC(=O)Cc1cccc2ccccc12)c1ccc(N2CCc3ccccc3C2)c([N+](=O)[O-])c1 (stereo not given)	–	–	·	–	–	18.0	17.0	–
c1ccc(-c2csc(Nc3cccnc3)n2)nc1	–	–	–	–	–	–	·	·
CCN(c1ccccc1)S(=O)(=O)c1ccc(C(=O)Nc2nnc(C3CC3)o2)cc1	–	–	–	–	–	31	29	–
